ChEMBL document CHEMBL5338721, “Alkyl-substituted N-methylaryl-N'-aryl-4-aminobenzamides: A new series of small molecule inhibitors for Wip1 phosphatase” (Eur J Med Chem, 2022)
pIC50: −log10 of the molar value. The source made the active and inactive calls. The calls are words filed in the database; no cut-off is given here.

Key:
[1] = biological target: T1, Protein phosphatase 1D (Homo sapiens, UniProt O15297); assay: Inhibition of recombinant human Wip1 (1 to 420 residues) using human ATM phosphopeptide (AFEEG-pS-QSTTIGY) as substrate incubated for 7 mins by Bio-mol green assay
T1 sequence (O15297 whole entry): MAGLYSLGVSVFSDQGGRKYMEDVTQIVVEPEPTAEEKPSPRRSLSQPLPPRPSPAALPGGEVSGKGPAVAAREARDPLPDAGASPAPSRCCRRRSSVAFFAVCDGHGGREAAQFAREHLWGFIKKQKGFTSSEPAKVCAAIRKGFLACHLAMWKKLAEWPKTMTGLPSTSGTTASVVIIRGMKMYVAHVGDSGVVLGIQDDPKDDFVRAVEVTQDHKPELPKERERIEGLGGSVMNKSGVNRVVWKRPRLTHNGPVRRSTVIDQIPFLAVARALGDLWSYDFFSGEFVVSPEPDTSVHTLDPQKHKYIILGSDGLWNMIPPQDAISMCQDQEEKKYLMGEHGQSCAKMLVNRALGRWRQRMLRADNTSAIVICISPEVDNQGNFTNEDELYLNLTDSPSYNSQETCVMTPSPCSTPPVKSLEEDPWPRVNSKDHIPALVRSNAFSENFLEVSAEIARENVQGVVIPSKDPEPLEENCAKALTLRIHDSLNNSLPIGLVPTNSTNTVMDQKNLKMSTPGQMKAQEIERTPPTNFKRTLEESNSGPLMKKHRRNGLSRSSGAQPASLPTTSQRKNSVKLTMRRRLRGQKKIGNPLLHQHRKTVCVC
Outline: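 Released phosphate read by Biomol Green against phosphate standard curve; normalized to no-inhibitor (100%) and no-enzyme (0%). Screen at 100 μM; 9–10-point dose-response in triplicate, logistic fit for IC50 and Hill coefficient.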

[2] = biological target: T2, Protein phosphatase 1D (Homo sapiens) (UniProt O15297); assay: Inhibition of recombinant human Wip1 (1 to 420 residues) using human ATM phosphopeptide (AFEEG-pS-QSTTIGY) as substrate at 100 uM incubated for 7 mins by Bio-mol green assay relative to control
T2 sequence (whole entry): T1 sequence (O15297 whole entry)
Outline: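 Recombinant Wip1 (1–420) with 100 μM ATM phosphopeptide in 50 mM Tris·HCl pH 7.5 buffer with 30 mM MgCl₂, 7 min at 30 °C. Compound given at a single 100 μM concentration. Released phosphate quantified by Biomol Green with a phosphate standard curve. Percent inhibition taken from activity normalized to no-inhibitor (100%) and no-enzyme (0%) controls.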

[3] = biological target: T3, Protein phosphatase 1A (Homo sapiens) (UniProt P35813); assay: Inhibition of PPM1A (unknown origin) using human p38alpha phosphopeptide as substrate upto 100 uM incubated for 7 mins by Biomol green assay
T3 sequence (whole entry): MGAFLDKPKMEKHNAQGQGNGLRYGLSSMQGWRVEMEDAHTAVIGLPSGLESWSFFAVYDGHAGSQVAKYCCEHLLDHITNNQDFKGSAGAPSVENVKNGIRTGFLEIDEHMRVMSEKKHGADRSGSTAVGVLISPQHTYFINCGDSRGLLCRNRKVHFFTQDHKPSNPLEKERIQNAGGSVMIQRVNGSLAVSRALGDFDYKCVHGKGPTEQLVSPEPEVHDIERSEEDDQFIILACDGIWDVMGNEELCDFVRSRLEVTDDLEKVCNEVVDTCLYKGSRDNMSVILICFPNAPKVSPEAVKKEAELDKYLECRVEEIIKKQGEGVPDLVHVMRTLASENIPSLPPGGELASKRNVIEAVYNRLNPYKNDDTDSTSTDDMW
Outline: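 Substrate: 100 μM p38α (175–185, 180pT) phosphopeptide, mixed with compound or DMSO, then 8 nM PPM1A added. Buffer: 50 mM Tris·HCl pH 7.5, 0.1 mM EGTA, 1 mM DTT, 1 mM CHAPS, 0.1 mg/mL BSA, 30 mM MgCl₂. Incubation: 7 min at 30 °C. Stopped with Biomol Green, 20 min colour development at room temperature. Released phosphate read at 620 nm against a phosphate standard curve. Compounds tested up to 100 μM.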

[4] = biological target: T2, Protein phosphatase 1D (Homo sapiens); assay: Inhibition of recombinant human Wip1 (1 to 420 residues) using human ATM phosphopeptide (AFEEG-pS-QSTTIGY) as substrate at 100 uM incubated for 7 mins by Bio-mol green assay
Outline: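 Purified recombinant Wip1 (1–420) incubated with compound and 100 μM ATM phosphopeptide for 7 min at 30 °C. Buffer: 50 mM Tris·HCl pH 7.5, EGTA, DTT, CHAPS, 0.1 mg/mL BSA, 30 mM MgCl₂. Phosphate measured by Biomol Green against a standard curve and normalized to no-inhibitor (100%) and no-enzyme (0%). Dose-response used 9–10 points, each in triplicate. IC50 from logistic fit (standard, or variable-slope giving a Hill coefficient).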

O=C(Nc1cccc(OP(=O)(O)O)c1)c1ccc(NCc2ccc(-c3cccc(F)c3)cc2)c(CC2CCCCC2)c1
pIC50 [1]: 4.52

O=C(Nc1cccc(OP(=O)(O)O)c1)c1ccc(NCc2ccc(-c3ccc(Cl)cc3)cc2)c(CC2CCCCC2)c1
pIC50 [1]: 3.48

Nc1ccccc1CCC1CCCCC1
inhibition [2]: 3%

O=C(Nc1cccc(OP(=O)(O)O)c1)c1ccc(NCc2ccc(F)cc2)cc1
pIC50 [1]: 3.17

O=C(Nc1cccc(Cl)c1)c1ccc(CNc2ccc(C(=O)Nc3cccc(OP(=O)(O)O)c3)cc2CC2CCCCC2)cc1
pIC50 [1]: 4.95

COC(=O)c1ccc(NCc2cccc(C(=O)O)c2)c(CCC2CCCCC2)c1
pIC50 [1]: 4.32

O=C(Nc1cccc(OP(=O)(O)O)c1)c1ccc(NCc2ccc(-c3cccc(Cl)c3)cc2)c(CC2CCCCC2)c1
pIC50 [1]: 4.32

O=C(Nc1cccc(Cl)c1)c1cccc(CNc2ccc(C(=O)Nc3cccc(OP(=O)(O)O)c3)cc2CCC2CCCCC2)c1
pIC50 [1]: 4.49

O=C(Nc1cccc(Cl)c1)c1cccc(C(=O)Nc2ccc(C(=O)Nc3cccc(OP(=O)(O)O)c3)cc2CC2CCCCC2)c1
inhibition [3]: inactive
pIC50 [1]: 5.14

O=C(Nc1cccc(OP(=O)(O)O)c1)c1ccc(NCc2ccc(F)cc2)c(CC2CCCCC2)c1
pIC50 [1]: 4.55

O=C(Nc1cccc(Cl)c1)c1cccc(CNc2ccc(C(=O)Nc3cccc(OP(=O)(O)O)c3)cc2C2CC3CCC2C3)c1 (stereo not given)
pIC50 [1]: 4.61

O=C(Nc1cccc(Cl)c1)c1cccc(CNc2ccc(C(=O)Nc3cccc(O)c3)cc2CCC2CCCCC2)c1
pIC50 [1]: 2.80

O=C(Nc1cccc(Cl)c1)c1cccc(CNc2ccc(C(=O)Nc3cccc(OP(=O)(O)O)c3)cc2CC2CCCCC2)c1
inhibition [3]: inactive
pIC50 [1]: 5.42

O=C(O)c1cccc(CNc2ccccc2CC2CCCCC2)c1
pIC50 [1]: 4.13

O=C(CC1CCCCC1)NCCCO
inhibition [4]: inactive

Nc1ccc(C(=O)Nc2cccc(OP(=O)(O)O)c2)cc1CC1CCCCC1
pIC50 [1]: 3.48

O=C(Nc1cccc(OP(=O)(O)O)c1)c1ccc(NCCCc2ccccc2)c(CC2CCCCC2)c1
pIC50 [1]: 3.98

O=C(Nc1ccc(OP(=O)(O)O)cc1)c1ccc(NCc2ccc(F)cc2)c(CC2CCCCC2)c1
pIC50 [1]: 4.54

COc1cc(OC)cc(-c2ccc(CNc3ccc(C(=O)Nc4cccc(OP(=O)(O)O)c4)cc3CC3CCCCC3)cc2)c1
pIC50 [1]: 4.74

O=C(CCCCC1CCCCC1)NCCCO
inhibition [2]: 4%

O=C(Nc1cccc(OP(=O)(O)O)c1)c1ccc(NCc2cc3ccccc3o2)c(CC2CCCCC2)c1
pIC50 [1]: 4.67

O=C(Nc1cccc(OP(=O)(O)O)c1)c1ccc(NCc2ccc3ccccc3c2)c(CC2CCCCC2)c1
pIC50 [1]: 3.56

COc1ccc(CNc2ccc(C(=O)Nc3cccc(OP(=O)(O)O)c3)cc2CC2CCCCC2)cc1
pIC50 [1]: 4.43

O=C(Nc1cccc(OP(=O)(O)O)c1)c1ccc(NCc2cccc(F)c2)c(CC2CCCCC2)c1
pIC50 [1]: 4.55

O=C(O)c1cccc(CNc2ccccc2CCC2CCCCC2)c1
inhibition [2]: 88%

O=C(Nc1cccc(OP(=O)(O)O)c1)c1ccc(NCc2cccnc2)c(CC2CCCCC2)c1
pIC50 [1]: 3.98

O=C(Nc1cccc(F)c1)c1cccc(CNc2ccc(C(=O)Nc3cccc(OP(=O)(O)O)c3)cc2CC2CCCCC2)c1
pIC50 [1]: 4.68

O=C(Nc1ccc2c(c1)OCO2)c1cccc(CNc2ccc(C(=O)Nc3cccc(OP(=O)(O)O)c3)cc2CC2CCCCC2)c1
pIC50 [1]: 4.45

Nc1ccccc1CC1CCCCC1
inhibition [4]: inactive

COc1cccc(CNc2ccc(C(=O)Nc3cccc(OP(=O)(O)O)c3)cc2CC2CCCCC2)c1
pIC50 [1]: 3.86

O=C(NCCCO)C1CCCCC1
inhibition [4]: inactive

CCCCC(CCCC)CNc1ccc(C(=O)Nc2cccc(OP(=O)(O)O)c2)cc1CC1CCCCC1
pIC50 [1]: 3.29

O=C(Nc1cccc(OP(=O)(O)O)c1)c1ccc(NCc2ccc(F)cc2)c(Cc2ccccc2)c1
pIC50 [1]: 4.20

O=C(Nc1cccc(OP(=O)(O)O)c1)c1ccc(NC(=O)c2cccc(CNc3cccc(Cl)c3)c2)c(CC2CCCCC2)c1
inhibition [3]: inactive
pIC50 [1]: 5.14

O=C(CCCC1CCCCC1)NCCCO
inhibition [2]: 1%

COC(=O)c1ccc(NCc2cccc(C(=O)O)c2)c(CC2CCCCC2)c1
pIC50 [1]: 4.27

O=C(NCCc1ccc(OP(=O)(O)O)cc1)c1ccc(NC(=O)c2ccc(F)cc2)c(CC2CCCCC2)c1
pIC50 [1]: 4.44
